The test has as its target Sodium channel protein type 5 subunit alpha (Homo sapiens, UniProt Q14524). The test can be described thus: Inhibition of human Nav1.5 expressed in HEK293 cells assessed as inward peak current by ion-works quattro patch clamp electrophysiology method. The format is cell-based. Put shortly:
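Stable HEK293 line expressing human NaV1.5, recorded by population patch clamp on the IonWorks Quattro.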

Eight compounds from ChEMBL document CHEMBL3797186, “Single Residue Substitutions That Confer Voltage-Gated Sodium Ion Channel Subtype Selectivity in the NaV1.7 Inhibitory Peptide GpTx-1” (J Med Chem, 2016) can be followed below.

Positions of bridges follow the written chain, without caps; N, C: chain ends. Residues, ends and D or L forms follow the SMILES beside them.

Chain of Sodium channel protein type 5 subunit alpha (Q14524 whole entry): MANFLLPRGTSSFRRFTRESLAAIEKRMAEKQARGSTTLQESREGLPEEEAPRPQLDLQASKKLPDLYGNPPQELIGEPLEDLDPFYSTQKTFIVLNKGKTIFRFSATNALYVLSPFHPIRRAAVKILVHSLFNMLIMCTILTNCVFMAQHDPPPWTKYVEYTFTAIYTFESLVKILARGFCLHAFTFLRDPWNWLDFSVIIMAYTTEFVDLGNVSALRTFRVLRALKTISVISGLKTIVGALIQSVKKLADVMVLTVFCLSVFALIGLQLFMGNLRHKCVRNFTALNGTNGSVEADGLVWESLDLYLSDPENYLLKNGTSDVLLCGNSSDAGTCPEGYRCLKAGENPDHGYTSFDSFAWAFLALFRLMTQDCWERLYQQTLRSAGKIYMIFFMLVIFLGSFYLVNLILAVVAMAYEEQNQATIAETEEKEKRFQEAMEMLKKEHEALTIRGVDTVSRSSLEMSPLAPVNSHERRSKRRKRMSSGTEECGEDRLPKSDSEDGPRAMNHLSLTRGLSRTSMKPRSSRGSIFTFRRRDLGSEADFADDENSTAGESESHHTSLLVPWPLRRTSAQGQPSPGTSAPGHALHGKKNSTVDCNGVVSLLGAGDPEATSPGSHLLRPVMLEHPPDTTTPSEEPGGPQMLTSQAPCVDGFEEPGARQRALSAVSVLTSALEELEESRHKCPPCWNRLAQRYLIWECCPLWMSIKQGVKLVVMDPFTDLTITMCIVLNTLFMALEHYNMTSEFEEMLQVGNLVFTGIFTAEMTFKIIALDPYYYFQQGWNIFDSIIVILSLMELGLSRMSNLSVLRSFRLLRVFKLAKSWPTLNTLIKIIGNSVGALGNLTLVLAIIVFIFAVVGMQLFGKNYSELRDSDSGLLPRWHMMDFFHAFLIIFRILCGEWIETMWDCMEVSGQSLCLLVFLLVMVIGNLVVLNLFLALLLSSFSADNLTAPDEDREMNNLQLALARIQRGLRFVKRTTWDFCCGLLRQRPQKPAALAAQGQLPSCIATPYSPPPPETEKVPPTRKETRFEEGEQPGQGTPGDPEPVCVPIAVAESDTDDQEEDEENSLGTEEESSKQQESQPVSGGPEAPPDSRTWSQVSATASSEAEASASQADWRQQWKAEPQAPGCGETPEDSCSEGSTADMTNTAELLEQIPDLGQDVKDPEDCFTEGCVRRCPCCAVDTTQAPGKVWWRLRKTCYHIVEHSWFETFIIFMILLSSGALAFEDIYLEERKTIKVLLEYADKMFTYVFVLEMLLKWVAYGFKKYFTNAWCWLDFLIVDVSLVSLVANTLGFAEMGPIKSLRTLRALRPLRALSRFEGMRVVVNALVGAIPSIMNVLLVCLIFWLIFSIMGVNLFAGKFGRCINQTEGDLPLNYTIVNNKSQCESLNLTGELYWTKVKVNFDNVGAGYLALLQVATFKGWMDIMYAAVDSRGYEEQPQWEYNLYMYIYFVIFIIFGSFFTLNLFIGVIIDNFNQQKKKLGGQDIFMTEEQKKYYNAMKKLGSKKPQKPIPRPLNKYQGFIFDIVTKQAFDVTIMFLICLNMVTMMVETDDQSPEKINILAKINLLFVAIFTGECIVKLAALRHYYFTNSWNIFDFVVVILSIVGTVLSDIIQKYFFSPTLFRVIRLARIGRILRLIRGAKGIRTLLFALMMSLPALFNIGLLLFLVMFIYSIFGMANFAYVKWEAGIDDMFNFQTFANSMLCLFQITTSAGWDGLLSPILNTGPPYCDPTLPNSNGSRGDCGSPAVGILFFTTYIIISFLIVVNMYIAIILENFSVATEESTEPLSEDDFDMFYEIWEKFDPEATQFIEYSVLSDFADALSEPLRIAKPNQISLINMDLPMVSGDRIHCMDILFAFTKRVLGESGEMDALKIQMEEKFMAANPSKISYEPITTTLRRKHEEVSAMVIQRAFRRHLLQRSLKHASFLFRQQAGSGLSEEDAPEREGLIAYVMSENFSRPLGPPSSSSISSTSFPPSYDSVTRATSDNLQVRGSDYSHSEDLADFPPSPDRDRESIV

Consider `CC[C@H](C)[C@@H]1NC(=O)[C@@H]2CSSC[C@@H]3NC(=O)[C@H](C(C)C)NC(=O)[C@H](CC(C)C)NC(=O)[C@H](CC(N)=O)NC(=O)[C@@H]4CCCN4C(=O)[C@H](CCCNC(=N)N)NC(=O)[C@H](CSSC[C@H](NC(=O)[C@@H](N)CC(=O)O)C(=O)N[C@@H](CC(C)C)C(=O)NCC(=O)N[C@@H](Cc4ccccc4)C(=O)N[C@@H](CCSC)C(=O)N[C@@H](CCCNC(=N)N)C(=O)N[C@@H](CCCCN)C(=O)N2)NC(=O)[C@H](CSSC[C@@H](C(=O)N[C@@H](CCCCN)C(=O)N[C@@H](Cc2ccc(O)cc2)C(=O)N[C@H](C(=O)N[C@@H](Cc2ccccc2)C(N)=O)C(C)C)NC(=O)[C@H](Cc2c[nH]c4ccccc24)NC(=O)[C@H](CCCCN)NC(=O)[C@H](Cc2cnc[nH]2)NC(=O)[C@H]([C@@H](C)O)NC(=O)[C@H](CCCNC(=N)N)NC(=O)[C@H](CO)NC3=O)NC(=O)[C@H](CCCCN)NC(=O)[C@H](CC(=O)O)NC(=O)[C@H](CCCCN)NC(=O)[C@H](CC(=O)O)NC(=O)[C@@H]2CCCN2C1=O` (H-DCLGFMRKCIPDKDKCCRPNLVCSRTHKWCKYVF-NH2; disulfide 2-17, 9-23, 16-30), for which the IC50 is > 5 µM.

`CC[C@H](C)[C@@H]1NC(=O)[C@@H]2CSSC[C@@H]3NC(=O)[C@H](CCC(=O)O)NC(=O)[C@H](CC(C)C)NC(=O)[C@H](CC(N)=O)NC(=O)[C@@H]4CCCN4C(=O)[C@H](CCCNC(=N)N)NC(=O)[C@H](CSSC[C@H](NC(=O)[C@@H](N)CC(=O)O)C(=O)N[C@@H](CC(C)C)C(=O)NCC(=O)N[C@@H](Cc4ccccc4)C(=O)N[C@@H](CCSC)C(=O)N[C@@H](CCCNC(=N)N)C(=O)N[C@@H](CCCCN)C(=O)N2)NC(=O)[C@H](CSSC[C@@H](C(=O)N[C@@H](CCCCN)C(=O)N[C@@H](Cc2ccc(O)cc2)C(=O)N[C@H](C(=O)N[C@@H](Cc2ccccc2)C(N)=O)C(C)C)NC(=O)[C@H](Cc2c[nH]c4ccccc24)NC(=O)[C@H](CCCCN)NC(=O)[C@H](Cc2cnc[nH]2)NC(=O)[C@H]([C@@H](C)O)NC(=O)[C@H](CCCNC(=N)N)NC(=O)[C@H](CO)NC3=O)NC(=O)[C@H](CCCCN)NC(=O)[C@H](CC(=O)O)NC(=O)[C@H](CC(N)=O)NC(=O)[C@H](CC(=O)O)NC(=O)[C@@H]2CCCN2C1=O` (H-DCLGFMRKCIPDNDKCCRPNLECSRTHKWCKYVF-NH2; disulfide 2-17, 9-23, 16-30): the IC50 was > 5 µM.

In the case of `CSCC[C@@H]1NC(=O)[C@H](Cc2ccccc2)NC(=O)CNC(=O)[C@H](CC(C)C)NC(=O)[C@@H](NC(=O)[C@@H](N)CC(=O)O)CSSC[C@@H]2NC(=O)[C@@H]3CSSC[C@@H](C(=O)N[C@@H](CCCCN)C(=O)N[C@@H](Cc4ccc(O)cc4)C(=O)N[C@H](C(=O)N[C@@H](Cc4ccccc4)C(N)=O)C(C)C)NC(=O)[C@H](Cc4c[nH]c5ccccc45)NC(=O)[C@H](CCCCN)NC(=O)[C@H](Cc4cnc[nH]4)NC(=O)[C@H]([C@@H](C)O)NC(=O)[C@H](CCCNC(=N)N)NC(=O)[C@H](CO)NC(=O)[C@H](CSSC[C@H](NC(=O)[C@H](CCCCN)NC(=O)[C@H](CCCNC(=N)N)NC1=O)C(=O)N[C@@H](C(C)C)C(=O)N1CCC[C@H]1C(=O)N[C@@H](CC(=O)O)C(=O)N[C@@H](CC(N)=O)C(=O)N[C@@H](CC(=O)O)C(=O)N[C@@H](CCCCN)C(=O)N3)NC(=O)[C@H](C(C)C)NC(=O)[C@H](CC(C)C)NC(=O)[C@H](CC(N)=O)NC(=O)[C@@H]1CCCN1C(=O)[C@H](CCCNC(=N)N)NC2=O` (H-DCLGFMRKCVPDNDKCCRPNLVCSRTHKWCKYVF-NH2; disulfide 2-17, 9-23, 16-30), the IC50 is > 5 µM.

As for `CC[C@H](C)[C@@H]1NC(=O)[C@@H]2CSSC[C@@H]3NC(=O)[C@H](C(C)C)NC(=O)[C@H](CC(C)C)NC(=O)[C@H](CC(N)=O)NC(=O)[C@@H]4CCCN4C(=O)[C@H](CCCNC(=N)N)NC(=O)[C@H](CSSC[C@H](NC(=O)[C@@H](N)CC(=O)O)C(=O)N[C@@H](CC(C)C)C(=O)NCC(=O)N[C@@H](Cc4ccccc4)C(=O)N[C@@H](CCSC)C(=O)N[C@@H](CCCNC(=N)N)C(=O)N[C@@H](CCCCN)C(=O)N2)NC(=O)[C@H](CSSC[C@@H](C(=O)N[C@@H](CCCCN)C(=O)N[C@@H](Cc2ccc(O)cc2)C(=O)N[C@H](C(=O)N[C@@H](Cc2ccccc2)C(=O)O)C(C)C)NC(=O)[C@H](Cc2c[nH]c4ccccc24)NC(=O)[C@H](CCCCN)NC(=O)[C@H](Cc2cnc[nH]2)NC(=O)[C@H]([C@@H](C)O)NC(=O)[C@H](CCCNC(=N)N)NC(=O)[C@H](CO)NC3=O)NC(=O)[C@H](CCCCN)NC(=O)[C@H](CC(=O)O)NC(=O)[C@H](CC(N)=O)NC(=O)[C@H](CC(=O)O)NC(=O)[C@@H]2CCCN2C1=O` (stereo in doubt; 158), under “hek293”, the IC50 was > 5 µM.

Consider `CC[C@H](C)[C@@H]1NC(=O)[C@@H]2CSSC[C@@H]3NC(=O)[C@H](C(C)C)NC(=O)[C@H](CC(C)C)NC(=O)[C@H](CC(N)=O)NC(=O)[C@@H]4CCCN4C(=O)[C@H](CCCNC(=N)N)NC(=O)[C@H](CSSC[C@H](NC(=O)[C@@H](N)CC(=O)O)C(=O)N[C@@H](CC(C)C)C(=O)NCC(=O)N[C@@H](Cc4ccccc4)C(=O)N[C@@H](CCSC)C(=O)N[C@@H](CCCNC(=N)N)C(=O)N[C@@H](CCCCN)C(=O)N2)NC(=O)[C@H](CSSC[C@@H](C(=O)N[C@@H](CCCCN)C(=O)N[C@@H](Cc2ccc(O)cc2)C(=O)N[C@H](C(=O)N[C@@H](Cc2ccccc2)C(=O)N[C@@H](CCC(=O)O)C(N)=O)C(C)C)NC(=O)[C@H](Cc2c[nH]c4ccccc24)NC(=O)[C@H](CCCCN)NC(=O)[C@H](Cc2c[nH]cn2)NC(=O)[C@H]([C@@H](C)O)NC(=O)[C@H](CCCNC(=N)N)NC(=O)[C@H](CO)NC3=O)NC(=O)[C@H](CCCCN)NC(=O)[C@H](CC(=O)O)NC(=O)[C@H](CC(N)=O)NC(=O)[C@H](CC(=O)O)NC(=O)[C@@H]2CCCN2C1=O`, for which the IC50 was > 5 µM.

Turning to `CC[C@H](C)[C@@H]1NC(=O)[C@@H]2CSSC[C@@H]3NC(=O)[C@H](C(C)C)NC(=O)[C@H](CC(C)C)NC(=O)[C@H](CC(N)=O)NC(=O)[C@@H]4CCCN4C(=O)[C@H](CCCNC(=N)N)NC(=O)[C@H](CSSC[C@H](NC(=O)[C@@H](N)CC(=O)O)C(=O)N[C@@H](CC(C)C)C(=O)NCC(=O)N[C@@H](Cc4ccccc4)C(=O)N[C@@H](CCSC)C(=O)N[C@@H](CCCNC(=N)N)C(=O)N[C@@H](CCCCN)C(=O)N2)NC(=O)[C@H](CSSC[C@@H](C(=O)N[C@@H](CCCCN)C(=O)N[C@@H](Cc2ccc(O)cc2)C(=O)N[C@H](C(=O)N[C@@H](Cc2ccccc2)C(=O)N[C@@H](CCCCN)C(N)=O)C(C)C)NC(=O)[C@H](Cc2c[nH]c4ccccc24)NC(=O)[C@H](CCCCN)NC(=O)[C@H](Cc2cnc[nH]2)NC(=O)[C@H]([C@@H](C)O)NC(=O)[C@H](CCCNC(=N)N)NC(=O)[C@H](CO)NC3=O)NC(=O)[C@H](CCCCN)NC(=O)[C@H](CC(=O)O)NC(=O)[C@H](CC(N)=O)NC(=O)[C@H](CC(=O)O)NC(=O)[C@@H]2CCCN2C1=O`, the IC50 is > 5 µM.

`CC[C@H](C)[C@@H]1NC(=O)[C@@H]2CSSC[C@@H]3NC(=O)[C@H](CCCNC(=N)N)NC(=O)[C@H](CC(C)C)NC(=O)[C@H](CC(N)=O)NC(=O)[C@@H]4CCCN4C(=O)[C@H](CCCNC(=N)N)NC(=O)[C@H](CSSC[C@H](NC(=O)[C@@H](N)CC(=O)O)C(=O)N[C@@H](CC(C)C)C(=O)NCC(=O)N[C@@H](Cc4ccccc4)C(=O)N[C@@H](CCSC)C(=O)N[C@@H](CCCNC(=N)N)C(=O)N[C@@H](CCCCN)C(=O)N2)NC(=O)[C@H](CSSC[C@@H](C(=O)N[C@@H](CCCCN)C(=O)N[C@@H](Cc2ccc(O)cc2)C(=O)N[C@H](C(=O)N[C@@H](Cc2ccccc2)C(N)=O)C(C)C)NC(=O)[C@H](Cc2c[nH]c4ccccc24)NC(=O)[C@H](CCCCN)NC(=O)[C@H](Cc2cnc[nH]2)NC(=O)[C@H]([C@@H](C)O)NC(=O)[C@H](CCCNC(=N)N)NC(=O)[C@H](CO)NC3=O)NC(=O)[C@H](CCCCN)NC(=O)[C@H](CC(=O)O)NC(=O)[C@H](CC(N)=O)NC(=O)[C@H](CC(=O)O)NC(=O)[C@@H]2CCCN2C1=O` (H-DCLGFMRKCIPDNDKCCRPNLRCSRTHKWCKYVF-NH2; disulfide 2-17, 9-23, 16-30): the IC50 is > 5 µM.

Regarding `CSCC[C@@H]1NC(=O)[C@H](Cc2ccccc2)NC(=O)CNC(=O)[C@H](CC(C)C)NC(=O)[C@@H](NC(=O)[C@@H](N)CC(=O)O)CSSC[C@@H]2NC(=O)[C@@H]3CSSC[C@@H](C(=O)N[C@@H](CCCCN)C(=O)N[C@@H](Cc4ccc(O)cc4)C(=O)N[C@H](C(=O)N[C@@H](Cc4ccccc4)C(N)=O)C(C)C)NC(=O)[C@H](Cc4c[nH]c5ccccc45)NC(=O)[C@H](CCCCN)NC(=O)[C@H](Cc4cnc[nH]4)NC(=O)[C@H]([C@@H](C)O)NC(=O)[C@H](CCCNC(=N)N)NC(=O)[C@H](CO)NC(=O)[C@H](CSSC[C@H](NC(=O)[C@H](CCCCN)NC(=O)[C@H](CCCNC(=N)N)NC1=O)C(=O)N[C@@H](CO)C(=O)N1CCC[C@H]1C(=O)N[C@@H](CC(=O)O)C(=O)N[C@@H](CC(N)=O)C(=O)N[C@@H](CC(=O)O)C(=O)N[C@@H](CCCCN)C(=O)N3)NC(=O)[C@H](C(C)C)NC(=O)[C@H](CC(C)C)NC(=O)[C@H](CC(N)=O)NC(=O)[C@@H]1CCCN1C(=O)[C@H](CCCNC(=N)N)NC2=O` (H-DCLGFMRKCSPDNDKCCRPNLVCSRTHKWCKYVF-NH2; disulfide 2-17, 9-23, 16-30), the IC50 was > 2.7 µM.
